In experiment [1] the target is T1, cGMP-inhibited 3',5'-cyclic phosphodiesterase 3B (Homo sapiens, UniProt Q13370). Description: Inhibition of human PDE3B by fluorescence microplate reader. In short, it runs like this:
(§1)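 IMAP fluorescence-polarization PDE assay: 1 ng PDE3A or PDE3B, 100 nM FAM-cAMP in IMAP reaction buffer, 60 min at room temperature. Binding reagent (1:600) added for a further 60 min at room temperature. Read at ex 485/em 528 nm, in duplicate. % activity is normalised to the no-enzyme and maximum-FP values. IC50 comes from a sigmoidal fit over 0.01–100 μM.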
Target sequence in this assay (Q13370 whole entry): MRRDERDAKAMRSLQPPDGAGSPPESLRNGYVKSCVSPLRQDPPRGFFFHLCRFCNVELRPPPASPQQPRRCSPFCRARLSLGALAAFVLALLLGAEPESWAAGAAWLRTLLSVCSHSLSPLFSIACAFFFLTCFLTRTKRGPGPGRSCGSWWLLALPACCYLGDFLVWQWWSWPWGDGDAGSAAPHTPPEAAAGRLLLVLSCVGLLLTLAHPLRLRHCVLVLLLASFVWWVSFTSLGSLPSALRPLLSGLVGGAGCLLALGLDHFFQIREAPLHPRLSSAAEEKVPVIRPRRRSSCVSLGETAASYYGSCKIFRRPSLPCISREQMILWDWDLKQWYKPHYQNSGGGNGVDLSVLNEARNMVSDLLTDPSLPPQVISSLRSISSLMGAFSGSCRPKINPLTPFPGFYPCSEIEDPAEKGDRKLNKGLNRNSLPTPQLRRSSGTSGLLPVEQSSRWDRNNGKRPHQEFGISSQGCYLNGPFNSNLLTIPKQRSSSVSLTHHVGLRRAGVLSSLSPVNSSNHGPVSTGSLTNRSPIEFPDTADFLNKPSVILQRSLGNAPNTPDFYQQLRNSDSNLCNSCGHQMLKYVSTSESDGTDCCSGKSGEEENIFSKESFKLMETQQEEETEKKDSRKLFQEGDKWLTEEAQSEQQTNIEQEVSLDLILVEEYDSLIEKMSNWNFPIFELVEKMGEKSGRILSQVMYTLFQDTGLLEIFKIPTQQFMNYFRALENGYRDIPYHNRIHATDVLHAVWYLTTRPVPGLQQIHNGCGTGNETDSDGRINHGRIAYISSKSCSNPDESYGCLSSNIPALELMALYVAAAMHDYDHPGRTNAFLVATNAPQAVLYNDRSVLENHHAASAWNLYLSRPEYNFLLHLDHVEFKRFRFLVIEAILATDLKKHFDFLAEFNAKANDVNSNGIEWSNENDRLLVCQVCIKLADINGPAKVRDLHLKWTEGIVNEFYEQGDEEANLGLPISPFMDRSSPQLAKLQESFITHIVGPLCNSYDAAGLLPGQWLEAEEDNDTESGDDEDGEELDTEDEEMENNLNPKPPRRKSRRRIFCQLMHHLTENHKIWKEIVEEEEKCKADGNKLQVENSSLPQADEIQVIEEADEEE

In experiment [2] the target is T2, cGMP-inhibited 3',5'-cyclic phosphodiesterase 3A (Homo sapiens, UniProt Q14432). Briefly: Inhibition of human PDE3A by fluorescence microplate reader. The method in brief: as §1
T2 sequence (Q14432 whole entry): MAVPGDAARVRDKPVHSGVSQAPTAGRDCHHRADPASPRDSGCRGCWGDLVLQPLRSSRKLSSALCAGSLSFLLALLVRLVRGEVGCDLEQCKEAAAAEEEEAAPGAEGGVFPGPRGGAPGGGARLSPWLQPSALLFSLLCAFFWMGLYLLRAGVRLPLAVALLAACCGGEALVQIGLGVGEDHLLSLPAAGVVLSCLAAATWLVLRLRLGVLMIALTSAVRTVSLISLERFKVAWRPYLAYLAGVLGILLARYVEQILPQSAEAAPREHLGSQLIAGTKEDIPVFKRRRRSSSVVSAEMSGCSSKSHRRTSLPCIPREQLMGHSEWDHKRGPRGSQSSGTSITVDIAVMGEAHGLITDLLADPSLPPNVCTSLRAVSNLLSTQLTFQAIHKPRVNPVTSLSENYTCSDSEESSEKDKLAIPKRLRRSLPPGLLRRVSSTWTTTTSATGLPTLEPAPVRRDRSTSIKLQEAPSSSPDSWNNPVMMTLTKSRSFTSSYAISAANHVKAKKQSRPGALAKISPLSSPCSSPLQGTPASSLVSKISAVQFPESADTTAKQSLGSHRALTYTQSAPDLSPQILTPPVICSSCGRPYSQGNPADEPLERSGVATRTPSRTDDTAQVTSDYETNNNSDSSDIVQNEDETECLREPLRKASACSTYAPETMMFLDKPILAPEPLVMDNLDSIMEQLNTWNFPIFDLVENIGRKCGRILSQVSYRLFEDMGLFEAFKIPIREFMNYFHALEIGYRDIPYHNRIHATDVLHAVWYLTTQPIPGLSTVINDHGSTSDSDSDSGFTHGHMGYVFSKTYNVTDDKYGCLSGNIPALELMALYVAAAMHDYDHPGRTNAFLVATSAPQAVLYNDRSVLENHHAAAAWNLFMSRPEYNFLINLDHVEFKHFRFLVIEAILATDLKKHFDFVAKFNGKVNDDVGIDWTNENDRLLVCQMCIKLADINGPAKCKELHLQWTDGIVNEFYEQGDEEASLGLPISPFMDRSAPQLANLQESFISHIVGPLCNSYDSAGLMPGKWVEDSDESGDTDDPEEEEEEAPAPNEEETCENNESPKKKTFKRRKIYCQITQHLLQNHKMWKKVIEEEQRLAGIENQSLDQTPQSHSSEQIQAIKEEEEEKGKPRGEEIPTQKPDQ
Experiment [3] addresses T2, cGMP-inhibited 3',5'-cyclic phosphodiesterase 3A. Description: Ratio of IC50 for vesnarinone to IC50 for drug against human PDE3A by fluorescence microplate reader.
Experiment [4] has as its target T1, cGMP-inhibited 3',5'-cyclic phosphodiesterase 3B. Description: Ratio of IC50 for vesnarinone to IC50 for drug against human PDE3B by fluorescence microplate reader.
Target sequence in this assay (Q13370 whole entry, looked up): as the sequence (Q13370 whole entry) above
Experiment [5] shares this target. Description: Ratio of IC50 for vesnarinone to IC50 for drug against human PDE3B by fluorescence microplate reader.
Target sequence in this assay (Q13370 whole entry, looked up): as the sequence (Q13370 whole entry) above
The target in experiment [6] is T2, cGMP-inhibited 3',5'-cyclic phosphodiesterase 3A. Description: Ratio of IC50 for vesnarinone to IC50 for drug against human PDE3A by fluorescence microplate reader.
Experiment [7] can be described thus: Positive inotropic activity in isolated reserpine-treated Wistar rat whole atrium assessed as contraction at 10 uM (Rvb=100+/-3%). In kind it is functional, Cardiac atrium. In short, it runs like this: (§2)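 Male Wistar rats (250–350 g) received reserpine 5 mg/kg ip 24 h before thiopental anaesthesia. Whole atria were mounted in Krebs–Henseleit gassed with 95% O2/5% CO2, 35–37 °C, pH 7.35–7.45, under about 0.5 g resting tension with 40–50 min equilibration. Only tyramine (1.5 μM)-unresponsive preparations were used. Compounds were added cumulatively (1–100 μM), with isometric force and rate recorded. Values are mean ± SEM, six atria.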

Experiment [8] in a line: Positive inotropic activity in isolated reserpine-treated Wistar rat whole atrium assessed as heart rate at 100 uM (Rvb=100+/-2%). Format: functional, Cardiac atrium. In short, it runs like this:
as §2

Experiment [9] in a line: Positive inotropic activity in isolated reserpine-treated Wistar rat whole atrium assessed as heart rate at 10 uM (Rvb=100+/-2%). In kind it is functional, Cardiac atrium. In short, it runs like this: as §2
Experiment [10] is described as follows: Positive inotropic activity in isolated reserpine-treated Wistar rat whole atrium assessed as contraction at 100 uM (Rvb=100+/-3%). In kind it is functional, Cardiac atrium. In short, it runs like this: as §2
Experiment [11] in a line: Positive inotropic activity in isolated reserpine-treated Wistar rat whole atrium assessed as contraction at 1 uM (Rvb=100+/-3%). Format: functional, Cardiac atrium. In short, it runs like this:
as §2

A short description of experiment [12]: Positive inotropic activity in isolated reserpine-treated Wistar rat whole atrium assessed as heart rate at 10 uM (Rvb=100+/-3%). In kind it is functional, Cardiac atrium. The method in brief: as §2
Experiment [13] in a line: Positive inotropic activity in isolated reserpine-treated Wistar rat whole atrium assessed as heart rate at 1 uM (Rvb=100+/-3%). Format: functional, Cardiac atrium. In short, it runs like this: as §2
The nature of experiment [14]: Positive inotropic activity in isolated reserpine-treated Wistar rat whole atrium assessed as contraction at 100 uM (Rvb=100+/-4%). In kind it is functional, Cardiac atrium. In short, it runs like this:
as §2

The nature of experiment [15]: Positive inotropic activity in isolated reserpine-treated Wistar rat whole atrium assessed as contraction at 1 uM (Rvb=100+/-4%). Format: functional, Cardiac atrium. In short, it runs like this:
as §2

Experiment [16] in a line: Positive inotropic activity in isolated reserpine-treated Wistar rat whole atrium assessed as contraction at 10 uM (Rvb=100+/-4%). Format: functional, Cardiac atrium. The method in brief:
as §2

A short description of experiment [17]: Positive inotropic activity in isolated reserpine-treated Wistar rat whole atrium assessed as heart rate at 100 uM (Rvb=100+/-3%). In kind it is functional, Cardiac atrium. In short, it runs like this:
as §2

pIC50: −log10 of the molar value.

As usually defined, the pIC50 is the IC50 on a negative log10 scale, so that one unit is a factor of ten. Lower therefore signals a large IC50.

For `Cc1cc(=O)[nH]c2ccc(OCc3cccc(C(=O)N4CCC(O)CC4)c3)cc12`, the pIC50 is 6.04 in experiment [1] and 5.87 in experiment [2].

Consider `Cc1cc(=O)[nH]c2ccc(OCc3cccc(C(=O)N4CCN(C)CC4)c3)cc12`, for which the results for the Ratio IC50 in experiment [3] and in experiment [4] were 6 and 4, respectively. Besides, the values for the pIC50 in [1] and in [2] were 5.45 and 5.75, respectively.

As for `Cc1cc(=O)[nH]c2ccc(OCc3cccc(C(=O)N4CCC(C(=O)O)CC4)c3)cc12`, the figures for the negative logarithm of the IC50 (pIC50) in experiment [1] and in experiment [2] were 5.89 and 6.08, respectively.

In the case of `Cc1cc(=O)[nH]c2ccc(OCc3cccc(C(=O)N4CCOCC4)c3)cc12`, the pIC50 is 5.81 in experiment [1] and 5.87 in experiment [2].

Regarding `CCN1CCN(C(=O)c2cccc(COc3ccc4[nH]c(=O)cc(C)c4c3)c2)CC1`, the values for the Ratio IC50 in experiment [5] and in experiment [6] were 8 and 25, respectively. In addition, the Activity in experiment [7] worked out at 123%; in [8], 116%; in experiment [9], 108%; in [10], 146%; in [11] it was 101%. The figures for the pIC50 in experiment [1] and in experiment [2] were 5.71 and 5.84, respectively.

On to `Cc1cc(=O)[nH]c2ccc(OCc3cccc(C(=O)N4CCC(=O)CC4)c3)cc12`, for which the results for the negative logarithm of the IC50 (pIC50) in experiment [1] and in [2] were 5.94 and 5.90, respectively.

Consider `COc1ccc(C(=O)N2CCN(c3ccc4c(c3)CCC(=O)N4)CC2)cc1OC` [VESNARINONE], for which the Activity turned out to be 109% in experiment [12]; 103% in experiment [13]; 141% in experiment [14]; 102% in experiment [15]; 121% in [16]; 114% in experiment [17]. Further, the results for the pIC50 in [1] and in experiment [2] were 4.88 and 4.97, respectively.

Regarding `Cc1cc(=O)[nH]c2ccc(OCc3cccc(C(=O)N4CCN(CCO)CC4)c3)cc12`, the figures for the pIC50 in [1] and in [2] were 5.55 and 5.78, respectively.

For `Cc1cc(=O)[nH]c2ccc(OCc3cccc(C(=O)N4CCCCC4)c3)cc12`, the negative logarithm of the IC50 (pIC50) is 5.76 in experiment [1] and 6.18 in experiment [2].

For the compound `Cc1cc(=O)[nH]c2ccc(OCc3cccc(C(=O)N4CCCC4)c3)cc12`, the pIC50 is 5.92 in experiment [1] and 6.19 in experiment [2].

As to `Cc1cc(=O)[nH]c2ccc(OCc3cccc(C(=O)N4CCC(C)CC4)c3)cc12`, the pIC50 is 5.79 in experiment [1] and 6.37 in experiment [2].
